Measurements as given in ChEMBL document CHEMBL3120077, “Synthesis, structure-activity relationship of iodinated-4-aryloxymethyl-coumarins as potential anti-cancer and anti-mycobacterial agents” (Eur J Med Chem, 2014).
≈ marks a conversion by molar mass, not a printed value.

Columns and labels:
Assay type in all cases: functional
[1] = tested on: Mycobacterium tuberculosis; experiment: Antimicrobial activity against Mycobacterium tuberculosis
Outline: (§1)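 M. tuberculosis H37Rv was tested in Middlebrook 7H9 broth in a microplate Alamar Blue assay. Compounds were serially diluted on the plate to final concentrations of 100–0.2 µg/mL. Sealed plates were incubated at 37 °C for 5 days. A fresh 1:1 mix of Alamar Blue and 10% Tween 80 was then added, followed by 24 h more incubation. Blue wells were scored as no growth, pink as growth.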

[2] = tested on: Mycolicibacterium phlei; experiment: Antimicrobial activity against Mycobacterium phlei after 5 days by microplate Alamar Blue assay; details: 120 h
Outline: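 Microplate Alamar Blue assay (MABA) in Middlebrook 7H9 broth, compounds serially diluted on plate to final 100–0.2 µg/mL. Plates sealed and incubated 37 °C for 5 days, then 1:1 Alamar Blue/10% Tween 80 added and incubated 24 h more. Blue scored as no growth, pink as growth.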

[3] = tested on: A549; experiment: Cytotoxicity against human A549 cells after 24 hrs by MTT assay
Outline: (§2)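 Cells seeded at 2×10^4/well, incubated overnight, then exposed 24 h to test concentrations. MTT (5 mg/mL stock) added, 3 h at 37 °C; formazan dissolved in DMSO, absorbance 570 nm. Percent viability inhibition relative to untreated control; IC50 from linear regression of the dose-response line.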

[4] = Cytotoxicity against human MDA-MB cells after 24 hrs by MTT assay; outline: as §2
[5] = tested on: Mycobacterium tuberculosis; experiment: Antimicrobial activity against Mycobacterium tuberculosis H37Rv after 5 days by microplate Alamar Blue assay; details: 120 h; outline: as §1
[6] = tested on: Mycobacterium tuberculosis; experiment: Antimicrobial activity against Mycobacterium tuberculosis ATCC 27294 by microplate Alamar Blue assay; outline: as §1

| SMILES | MIC [1] [µg/mL] | MIC [2] [µg/mL] | MIC [3] [µg/mL] | MIC [4] [µg/mL] | MIC [5] [µg/mL] | MIC [6] [µg/mL] |
| --- | --- | --- | --- | --- | --- | --- |
| Cc1cc(=O)oc2cc(OCc3cn(Cc4cc(=O)oc5ccc6ccccc6c45)nn3)ccc12 | 6.25 (≈ 13.4 µM) |  |  |  |  |  |
| Cc1cc(=O)oc2cc(OCc3cn(Cc4cc(=O)oc5cc(Cl)ccc45)nn3)ccc12 | 6.25 (≈ 13.9 µM) |  |  |  |  |  |
| O=c1cc(COc2cccc(I)c2)c2cc(Br)ccc2o1 |  | 6.25 (≈ 13.7 µM) | 6.25 (≈ 13.7 µM) | 6.25 (≈ 13.7 µM) | 12.5 (≈ 27.3 µM) |  |
| Cc1ccc2oc(=O)cc(COc3ccc(I)cc3)c2c1 |  | 12.5 (≈ 31.9 µM) | 12.5 (≈ 31.9 µM) | 12.5 (≈ 31.9 µM) | 12.5 (≈ 31.9 µM) |  |
| Cc1ccc2c(COc3ccc(I)cc3)cc(=O)oc2c1 |  | 12.5 (≈ 31.9 µM) | 12.5 (≈ 31.9 µM) | 12.5 (≈ 31.9 µM) | 25 (≈ 63.7 µM) |  |
| Cc1ccc2c(COc3ccc(I)cc3)cc(=O)oc2c1C |  | 12.5 (≈ 30.8 µM) | 12.5 (≈ 30.8 µM) | 12.5 (≈ 30.8 µM) | 12.5 (≈ 30.8 µM) |  |
| COc1ccc2oc(=O)cc(COc3ccc(I)cc3)c2c1 |  | 12.5 (≈ 30.6 µM) | 6.25 (≈ 15.3 µM) | 25 (≈ 61.2 µM) | 25 (≈ 61.2 µM) |  |
| COc1ccc2c(COc3ccc(I)cc3)cc(=O)oc2c1 |  | 12.5 (≈ 30.6 µM) | 6.25 (≈ 15.3 µM) | 25 (≈ 61.2 µM) | 25 (≈ 61.2 µM) |  |
| O=c1cc(COc2ccc(I)cc2)c2c(ccc3ccccc32)o1 |  | 25 (≈ 58.4 µM) | 6.25 (≈ 14.6 µM) | 25 (≈ 58.4 µM) | 25 (≈ 58.4 µM) |  |
| O=c1cc(COc2ccc(I)cc2)c2ccc3ccccc3c2o1 |  | 25 (≈ 58.4 µM) | 6.25 (≈ 14.6 µM) | 25 (≈ 58.4 µM) | 25 (≈ 58.4 µM) |  |
| O=c1cc(COc2ccc(I)cc2)c2cc(Cl)ccc2o1 |  | 3.12 (≈ 7.57 µM) | 3.12 (≈ 7.57 µM) | 1.56 (≈ 3.78 µM) | 1.56 (≈ 3.78 µM) |  |
| O=c1cc(COc2ccc(I)cc2)c2ccc(Cl)cc2o1 |  | 3.12 (≈ 7.57 µM) | 3.12 (≈ 7.57 µM) | 1.56 (≈ 3.78 µM) | 1.56 (≈ 3.78 µM) |  |
| O=c1cc(COc2ccc(I)cc2)c2cc(Br)ccc2o1 |  | 6.25 (≈ 13.7 µM) | 3.12 (≈ 6.84 µM) | 3.12 (≈ 6.84 µM) | 6.25 (≈ 13.7 µM) |  |
| O=C(N/N=C/c1cccc(O)c1)c1cc2ccccc2oc1=O | 50 (≈ 162 µM) |  |  |  |  |  |
| Cc1cc(=O)oc2cc(OCc3cn(Cc4cc(=O)oc5ccc(Cl)cc45)nn3)ccc12 | 6.25 (≈ 13.9 µM) |  |  |  |  |  |
| Cc1ccc2oc(=O)cc(COc3ccccc3I)c2c1 |  | > 100 | 50 (≈ 127 µM) | 12.5 (≈ 31.9 µM) | 12.5 (≈ 31.9 µM) |  |
| Cc1ccc2c(COc3ccccc3I)cc(=O)oc2c1 |  | > 100 | 50 (≈ 127 µM) | 12.5 (≈ 31.9 µM) | 12.5 (≈ 31.9 µM) |  |
| Cc1ccc2c(COc3ccccc3I)cc(=O)oc2c1C |  | 50 (≈ 123 µM) | 50 (≈ 123 µM) | 25 (≈ 61.5 µM) | 25 (≈ 61.5 µM) |  |
| COc1ccc2oc(=O)cc(COc3ccccc3I)c2c1 |  | 50 (≈ 122 µM) | 25 (≈ 61.2 µM) | 25 (≈ 61.2 µM) | 12.5 (≈ 30.6 µM) |  |

| SMILES | MIC [1] [µg/mL] | MIC [2] [µg/mL] | MIC [3] [µg/mL] | MIC [4] [µg/mL] | MIC [5] [µg/mL] | MIC [6] [µg/mL] |
| --- | --- | --- | --- | --- | --- | --- |
| COc1ccc2c(COc3ccccc3I)cc(=O)oc2c1 |  | 50 (≈ 122 µM) | 25 (≈ 61.2 µM) | 25 (≈ 61.2 µM) | 12.5 (≈ 30.6 µM) |  |
| O=c1cc(COc2ccccc2I)c2c(ccc3ccccc32)o1 |  | 50 (≈ 117 µM) | 25 (≈ 58.4 µM) | 25 (≈ 58.4 µM) | 50 (≈ 117 µM) |  |
| O=c1cc(COc2ccccc2I)c2ccc3ccccc3c2o1 |  | 50 (≈ 117 µM) | 25 (≈ 58.4 µM) | 25 (≈ 58.4 µM) | 50 (≈ 117 µM) |  |
| O=c1cc(COc2ccccc2I)c2cc(Cl)ccc2o1 |  | 25 (≈ 60.6 µM) | 12.5 (≈ 30.3 µM) | 12.5 (≈ 30.3 µM) | 6.25 (≈ 15.1 µM) |  |
| O=c1cc(COc2ccccc2I)c2ccc(Cl)cc2o1 |  | 25 (≈ 60.6 µM) | 12.5 (≈ 30.3 µM) | 12.5 (≈ 30.3 µM) | 6.25 (≈ 15.1 µM) |  |
| O=c1cc(COc2ccccc2I)c2cc(Br)ccc2o1 |  | 50 (≈ 109 µM) | 12.5 (≈ 27.3 µM) | 12.5 (≈ 27.3 µM) | 6.25 (≈ 13.7 µM) |  |
| Cc1ccc2oc(=O)cc(COc3cccc(I)c3)c2c1 |  | 12.5 (≈ 31.9 µM) | 25 (≈ 63.7 µM) | 25 (≈ 63.7 µM) | 25 (≈ 63.7 µM) |  |
| Cc1ccc2c(COc3cccc(I)c3)cc(=O)oc2c1 |  | 12.5 (≈ 31.9 µM) | 25 (≈ 63.7 µM) | 25 (≈ 63.7 µM) | 25 (≈ 63.7 µM) |  |
| Cc1ccc2c(COc3cccc(I)c3)cc(=O)oc2c1C |  | 25 (≈ 61.5 µM) | 25 (≈ 61.5 µM) | 25 (≈ 61.5 µM) | 25 (≈ 61.5 µM) |  |
| COc1ccc2oc(=O)cc(COc3cccc(I)c3)c2c1 |  | 50 (≈ 122 µM) | 12.5 (≈ 30.6 µM) | 50 (≈ 122 µM) | 25 (≈ 61.2 µM) |  |
| COc1ccc2c(COc3cccc(I)c3)cc(=O)oc2c1 |  | 50 (≈ 122 µM) | 12.5 (≈ 30.6 µM) | 50 (≈ 122 µM) | 25 (≈ 61.2 µM) |  |
| O=c1cc(COc2cccc(I)c2)c2c(ccc3ccccc32)o1 |  | 25 (≈ 58.4 µM) | 12.5 (≈ 29.2 µM) | 50 (≈ 117 µM) | 25 (≈ 58.4 µM) |  |
| O=c1cc(COc2cccc(I)c2)c2ccc3ccccc3c2o1 |  | 25 (≈ 58.4 µM) | 12.5 (≈ 29.2 µM) | 50 (≈ 117 µM) | 25 (≈ 58.4 µM) |  |
| O=c1cc(COc2cccc(I)c2)c2cc(Cl)ccc2o1 |  | 6.25 (≈ 15.1 µM) | 6.25 (≈ 15.1 µM) | 6.25 (≈ 15.1 µM) | 12.5 (≈ 30.3 µM) |  |
| O=c1cc(COc2cccc(I)c2)c2ccc(Cl)cc2o1 |  | 6.25 (≈ 15.1 µM) | 6.25 (≈ 15.1 µM) | 6.25 (≈ 15.1 µM) | 12.5 (≈ 30.3 µM) |  |
| O=C(Cc1cc(=O)oc2cc(O)ccc12)N/N=C/c1cccc([N+](=O)[O-])c1 |  |  |  |  |  | 6.25 (≈ 17 µM) |
| NC(=O)c1cnccn1 [PYRAZINAMIDE] |  | 3.12 (≈ 25.4 µM) |  |  | 3.12 (≈ 25.4 µM) |  |
| CN[C@@H]1[C@H](O[C@H]2[C@H](O[C@H]3[C@H](O)[C@@H](O)[C@H](N=C(N)N)[C@@H](O)[C@@H]3N=C(N)N)O[C@@H](C)[C@]2(O)C=O)O[C@@H](CO)[C@H](O)[C@H]1O [STREPTOMYCIN] |  | 6.25 (≈ 10.7 µM) |  |  | 6.25 (≈ 10.7 µM) |  |
